Laboratory results as given in ChEMBL document CHEMBL1144703, “Identification of novel ligands for the RNA pseudoknot that regulate -1 ribosomal frameshifting” (Bioorg Med Chem, 2008).
Activity calls are given as the source filed them. The calls are words filed in the database; no cut-off is given here.

How the values were obtained:
HEK293 = assay: Activity at synthetic biotin-RNA pseudoknot assessed as increase in -1 ribosomal frameshifting efficiency in human HEK293 cells at 250 uM by transcription/translation-coupled assay; format: cell-based
How it was run: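 HEK 293 in DMEM, 10% FBS, 1% pen-strep, seeded to 40% confluence, transfected with biotin-pseudoknot dual luciferase construct (50 ng DNA, JetPEI) for 18 h, then compound in DMSO added for a further 18 h. Passive lysis 30 min at room temperature, protein normalised by Bradford (50 μg), firefly/Renilla luciferase ratio read.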

[1] = Activity at synthetic biotin-RNA pseudoknot assessed as increase in -1 ribosomal frameshifting efficiency by rabbit reticulocyte based transcription/translation-coupled assay
How it was run: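 Concentration series 25 nM to 250 μM in rabbit reticulocyte TNT-coupled assay with biotin-pseudoknot template; biotin at 250 μM as comparator. Frameshifting % from SDS–PAGE autoradiogram, frameshift (100 kDa) vs non-frameshift (40 kDa) protein.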

[2] = Activity at synthetic biotin-RNA pseudoknot assessed as increase in -1 ribosomal frameshifting efficiency at 250 uM by rabbit reticulocyte based transcription/translation-coupled assay
How it was run: (§1)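 Biotin-pseudoknot template ligated into dual luciferase vector (XhoI/SpeI). Coupled transcription/translation in rabbit reticulocyte lysate with compounds at 250 μM in DMSO; DMSO control. Frameshift efficiency from SDS–PAGE band quantification (100 vs 40 kDa, PhosphorImager) or dual luciferase firefly/Renilla ratio, 10 s reads; fold change = efficiency with compound / without; triplicate runs.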

[3] = Activity at synthetic biotin-RNA pseudoknot assessed as increase in -1 ribosomal frameshifting efficiency at 250 uM by dual luciferase assay; how it was run: as §1
[4] = tested on: Pea enation mosaic virus-1; assay: Activity at PEMV RNA pseudoknot assessed as increase in -1 ribosomal frameshifting efficiency at 250 uM by dual luciferase based transcription/translation-coupled assay
How it was run: (§2)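 Template carries PEMV pseudoknot in place of biotin-pseudoknot in dual luciferase vector. In vitro TNT-coupled transcription/translation in rabbit reticulocyte lysate, compounds in DMSO (DMSO control). Read-out by SDS–PAGE autoradiography, frameshift (100 kDa) vs non-frameshift (40 kDa) products quantified by PhosphorImager, or by dual luciferase (firefly then Renilla, 10 s each, ratio); luciferase values mean of triplicates.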

[5] = tested on: Pea enation mosaic virus-1; assay: Activity at PEMV RNA pseudoknot assessed as increase in -1 ribosomal frameshifting efficiency at 250 uM by SDS-PAGE based transcription/translation-coupled assay; how it was run: as §2

Row | SMILES | Activity [3] | further results
1 | COC(=O)C(CCCCNC(=O)Nc1cc(F)ccc1F)NS(=O)(=O)c1ccc(C)cc1 (stereo unspecified) | 18.1% | Activity (HEK293): 8.05%; Activity [1]: Dose-dependent effect; Activity [2]: 13.7%; Activity [4]: inactive; Activity [5]: 7.6%
2 | CCOC(=O)c1cccc(NC(=O)N2CCCN2C(=O)c2cccnc2SCCCC#N)c1 | Active | –

Further lines, with some results ahead:

Row | Activity [3] | SMILES | further results
3 | Active | CSc1ccccc1NC(=O)NCC(=O)OCc1ccccc1 | –
4 | Active | COC(=O)c1cc(NC(=O)NCCSCc2ccccc2)cc(C(=O)OC)c1 | –
5 | Active | CCOC(=O)N1CCN(C(=O)Nc2ccccc2SC)CC1 | –
6 | Active | CCOC(=O)C(CSCc1ccccc1)NC(=O)Nc1ccc(SC)cc1 (stereo unspecified) | –
